Experimental data: PubChem BioAssay AID588425 (Johns Hopkins Ion Channel Center, 2011)
pIC50: −log10 of the molar value. Activity calls are given as the source filed them.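 The calls were made as follows: active = any inhibition of the KCNQ1 potassium channel at some tested dose, with a fitted dose response curve; inactive = no inhibition at any dose or no curve fitted.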

The compounds below were run against Potassium voltage-gated channel subfamily KQT member 1 (Homo sapiens) (UniProt P51787) (assay: human KCNQ1 blockade by KCNQ2 inhibitors – automated patch clamp, KCNQ1-CHO cells, selectivity assay for KCNQ2 inhibitor project, SAR follow-up (AID 588425)). Conditions: at 30 µM (top of the series).
Chain of Potassium voltage-gated channel subfamily KQT member 1 (Homo sapiens) (P51787 whole entry, looked up): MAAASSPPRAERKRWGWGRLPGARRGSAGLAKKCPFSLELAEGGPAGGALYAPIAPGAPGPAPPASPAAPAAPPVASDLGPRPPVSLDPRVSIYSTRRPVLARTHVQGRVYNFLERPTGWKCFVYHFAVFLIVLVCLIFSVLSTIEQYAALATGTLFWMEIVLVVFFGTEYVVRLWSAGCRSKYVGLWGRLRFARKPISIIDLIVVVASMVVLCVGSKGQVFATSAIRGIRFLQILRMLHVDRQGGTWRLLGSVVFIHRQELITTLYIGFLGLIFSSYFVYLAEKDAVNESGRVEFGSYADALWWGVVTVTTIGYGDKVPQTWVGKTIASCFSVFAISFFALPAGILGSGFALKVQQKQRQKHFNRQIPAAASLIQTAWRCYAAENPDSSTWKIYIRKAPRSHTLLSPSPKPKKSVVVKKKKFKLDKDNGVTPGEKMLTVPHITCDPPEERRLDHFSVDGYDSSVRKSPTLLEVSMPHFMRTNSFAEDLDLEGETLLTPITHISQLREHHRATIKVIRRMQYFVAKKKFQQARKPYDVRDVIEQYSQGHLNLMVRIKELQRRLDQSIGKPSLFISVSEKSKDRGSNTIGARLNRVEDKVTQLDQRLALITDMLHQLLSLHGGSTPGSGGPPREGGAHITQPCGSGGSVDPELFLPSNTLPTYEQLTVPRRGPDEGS
Outline: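 Repeats: quadruplicate per concentration; material: CHO cells expressing the KCNQ1 potassium channel; schedule: 2,000 ms depolarization per sweep; detection: automated patch clamp, amphotericin B-perforated recording of potassium current; dosing: several compound concentrations per compound, concentration-response series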

| Compound | current change, negative = inhibition |
| --- | --- |
| CCC(C(=O)Nc1ccccc1N1CCCC1)c1cccc(C)c1 (stereo unspecified) | inactive |
| C[C@H](C(=O)Nc1ccccc1N1CCCC1)c1ccccc1 | inactive |
| CCC(C(=O)Nc1ccccc1N1CCCC1)c1ccccc1F (stereo unspecified) | inactive |
| CCC(C(=O)Nc1ccccc1N1CCCC1)c1cccc(C(F)(F)F)c1 (stereo unspecified) | inactive |
| CCC(C(=O)Nc1ccccc1-c1ccccc1)c1ccccc1 (stereo unspecified) | inactive |
| CCC(C(=O)Nc1ccccc1N1CCCC1)c1ccc(Cl)cc1 (stereo unspecified) | inactive |
| CC[C@H](C(=O)Nc1ccc(N2CCCC2)cc1)c1ccccc1 | inactive |

Same assay, conditions: automated patch clamp current

| Compound | pIC50 |
| --- | --- |
| CCC(C(=O)Nc1ccccc1-n1cccc1)c1ccccc1 (stereo unspecified) | 4.86 |
| CCC(C(=O)Nc1ccccc1N1CCCC1)c1cccc(OC)c1 (stereo unspecified) | 4.66 |
| CCC(C(=O)Nc1ccccc1N1CCCC1)c1cccc(Cl)c1 (stereo unspecified) | 4.95 |
| CCC(C(=O)Nc1ccccc1N1CCCC1)c1ccc(F)cc1 (stereo unspecified) | 5.17 |
| CCC(C(=O)Nc1ccccc1N1CCCC1)c1ccc(Cl)c(Cl)c1 (stereo unspecified) | 5.00 |
| O=C(Nc1ccccc1N1CCCC1)C1CCc2ccccc21 (stereo unspecified) | 4.92 |
| CCC(C(=O)Nc1ccc(N2CCCC2)cc1)c1ccccc1 (stereo unspecified) | 4.54 |
| CC[C@@H](C(=O)Nc1ccccc1N1CCCC1)c1ccccc1 | 5.06 |
| CCC(C(=O)Nc1ccccc1N1CCCC1)c1ccccc1 (stereo unspecified) | 4.71 |
| CCC(C(=O)Nc1ccccc1N1CCCC1)c1ccc(F)c(F)c1 (stereo unspecified) | 5.59 |
| CC(C(=O)Nc1ccccc1N1CCCC1)c1ccccc1 (stereo unspecified) | 4.54 |
| CCC(C(=O)Nc1ccccc1N1CCCC1)c1cccc(F)c1 (stereo unspecified) | 4.75 |
| CC[C@H](C(=O)Nc1ccccc1N1CCCC1)c1ccccc1 | 5.53 |
| CC[C@@H](C(=O)Nc1ccc(N2CCCC2)cc1)c1ccccc1 | 4.83 |
